Experimental data as given in PubChem BioAssay AID504348 (Broad Institute, 2011).
Results filed as inconclusive are left out. The source made the active and inactive calls.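 How the source made its calls: active means dose curve reaching 10% of the positive control caspase signal at or below the top valid dose; inconclusive means no clear call, values can overlap the other calls; inactive means reverse-direction response, or no crossing within range.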

test: apoptosis induction in Mcl1-reliant human cancer line – cell-based, HMC 1-8, luminescence, dry powder, set 3, counter-screen for A1 inhibitor project, dose response (AID 504348); conditions: HMC 1-8 cells, caspase-Glo luminescence, 4 h; series mostly up to 35 µM
How it was run: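 Medium: RPMI-1640 plus 10% FBS; test system: HMC 1-8 human cancer cells, low A1, Mcl1-dependent; quantity: 2500 cells/well; read-out: caspase activation; incubation: 4 h compound exposure, 37 °C, plus 1 h room-temperature detection; detection: CaspaseGlo luminescence; doses: pinned compound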

| SMILES | outcome |
| --- | --- |
| Cc1ccc(Sc2c([N+](=O)[O-])c(=O)n(Cc3ccccc3)c3ccccc23)cc1 | inactive |
| C/C(=N\Nc1nc(N2CCCCC2)nc(N2CCCCC2)n1)c1ccc(F)cc1 | inactive |
| COc1ccc(CCNc2nc(N3CCOCC3)nc(N3CCOCC3)n2)cc1OC | inactive |
| COc1ccc(N2CCN(c3nc(NCCc4ccc(OC)c(OC)c4)nc(N4CCOCC4)n3)CC2)cc1 | inactive |
| COc1nc2ccccc2c(Sc2ccc(C)cc2)c1[N+](=O)[O-] | inactive |
| COCCn1c(=O)c([N+](=O)[O-])c(Sc2ccc(C)cc2)c2ccccc21 | inactive |
| O=C(COc1ccc(Cl)cc1Cl)NNc1nc(N2CCOCC2)nc(N2CCOCC2)n1 | inactive |
| CCn1c(=O)c([N+](=O)[O-])c(Sc2ccc(C)cc2)c2ccccc21 | inactive |
| Cn1c(=O)c(Sc2ccccn2)c(Sc2ccccn2)c2ccccc21 | inactive |
| O=c1[nH]c2ccccc2c(Cl)c1[N+](=O)[O-] | inactive |
| COc1ccc(CCNc2nc(N3CCCC3)nc(N3CCCC3)n2)cc1OC | inactive |
